# ChEMBL document CHEMBL1773014, “Cytotoxic pentacyclic and tetracyclic aromatic sesquiterpenes from Phomopsis archeri” (J Nat Prod, 2011)
# Tests used:
# Plasmodium falciparum = assay: Antimalarial activity against multidrug-resistant Plasmodium falciparum K1 assessed as reduction in uptake of [3H]-hypoxanthine by microculture radioisotope technique; type: functional, organism-based
# Outline: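 P. falciparum K1 (multidrug-resistant) cultured by the Trager–Jensen method and tested in vitro by microculture radioisotope technique. Parasite growth read as [3H]-hypoxanthine uptake. IC50 taken as the concentration giving 50% reduction in growth. Dihydroartemisinin served as the reference standard.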
# [1] = Cytotoxicity against human KKU-M213 cells by sulforhodamine B assay; type: functional, cell-based
# [2] = Cytotoxicity against human KKU-M214 cells by sulforhodamine B assay; type: functional, cell-based
# KB = assay: Cytotoxicity against human KB cells by sulforhodamine B assay; type: functional, cell-based
# [3] = system: Mycobacterium tuberculosis; assay: Antimycobacterial activity against Mycobacterium tuberculosis H37Ra by microplate alamar blue assay; type: functional
# [4] = Cytotoxicity against human KKU-M139 cells by sulforhodamine B assay; type: functional, cell-based
# [5] = Cytotoxicity against human KKU100 cells by sulforhodamine B assay; type: functional, cell-based
# [6] = Cytotoxicity against human KKU-M156 cells by sulforhodamine B assay; type: functional, cell-based
SMILES,IC50 (Plasmodium falciparum),IC50 [1] [µg/mL],IC50 [2] [µg/mL],IC50 (KB) [µg/mL],MIC [3] [µg/mL],IC50 [4] [µg/mL],IC50 [5] [µg/mL],IC50 [6] [µg/mL]
C[C@H]1[C@@H](O)O[C@@H]2O[C@@]3(C)CC[C@H]4[C@H](C)CC[C@@H]1[C@@]24OO3 [ARTENIMOL],4.4 nM,,,,,,,
Cc1c2ccncc2c(C)c2c1[nH]c1ccccc12 [ELLIPTECINE],,0.3,0.21,0.19,,,,
NNC(=O)c1ccncc1 [ISONIAZID],,,,,0.23,,,
CC(=O)O[C@H]1CC[C@]2(C)[C@H]3Cc4c(O)cc5c(c4O[C@@]3(C)CC[C@H]2C1(C)C)COC5=O [KAMPANOL A],,19.6,> 20,,,> 20,> 20,> 20
CC1(C)[C@@H](O)CC[C@]2(C)[C@H]3Cc4c(O)cc5c(c4O[C@@]3(C)CC[C@@H]12)COC5=O [PHOMOARCHERIN A],> 20 µg/mL,16.6,> 20,42.1,> 200,> 20,> 20,> 20
CC1(C)C(=O)CC[C@]2(C)[C@H]3Cc4c(O)cc5c(c4O[C@@]3(C)CC[C@@H]12)COC5=O [PHOMOARCHERIN B],0.79 µg/mL,> 20,5,9.4,50,0.1,8,2
Cc1cc(O)c2c(c1C=O)O[C@@]1(C)CC[C@H]3C(C)(C)C(=O)CC[C@]3(C)[C@H]1C2 [PHOMOARCHERIN C],,15.4,18.8,,,8.9,8.9,18
